What was measured:
[1] = tested on: human plasma HDLs; assay: Pre-beta HDL ELISA after incubating human plasma with peptide; type: biochemical; settings: ELISA screen
How it was run: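 Peptides were incubated with human plasma in vitro for 1 h. Pre-beta HDL was then quantified by ELISA and reported as the concentration of pre-beta HDL generated, as mean ± SD.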

[2] = tested on: mouse macrophage J774 cells; type: cell-based; settings: 0.3 mg/mL peptide in human plasma, 2% apoB-depleted plasma, 4 h
How it was run: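 Mouse macrophage J774 cells were incubated 4 h with 2% apoB-depleted plasma samples. The plasma was human plasma pre-treated with peptide at 0.3 mg/mL (~270 μM cyclic peptide), with a concentration range for one peptide. Efflux was expressed relative to vehicle-treated plasma, set as 0% efflux. Samples were run in quadruplicate and reported as mean ± SD. Peptide alone as acceptor was also tested against vehicle.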

[3] = tested on: human plasma HDL; assay: Human plasma remodeling, Western blot for human apoA-I; type: biochemical; settings: Western blot, 0.4, 0.2, 0.1 mg/mL
How it was run: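 Lipid-poor pre-beta HDL was then detected by Western blotting for human apoA-I. The positive control was a control peptide at 0.1 mg/mL, and the negative control was 10% sucrose.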

Substance	HDL remodeling activity (pre-beta HDL formation), in words [1]	cholesterol efflux, in words [2]	plasma HDL remodeling, in words [3]
pyLwKsKsK [compound 37]	promoted HDL remodeling		
wNAwReQeR [compound 26]	less active than peptide 21		
wLwReQeO [compound 18]	essentially inactive		
wAOwReQeR [compound 24]	less active than peptide 21		
wLWReQeR [compound 28]	reduced		
WlWrEqEr [compound 22]	nearly identical		
Ac-wLwSeQsO-NH2 [compound 82]		failed to remodel plasma HDL or promote cholesterol efflux	failed to remodel plasma HDL
wLwErQrE [compound 30]	dramatically reduced compared to 21	dramatically reduced compared to that of 21	
wLwREQeR [compound 29]	reduced		
wMeLwReMeQeR [peptide 27]	greatly diminished compared to 21		
wHLwReQeR [compound 23]	less active than peptide 21		
c[wL^MewSeQ^MesO] [compound 83]		greatly diminished	greatly diminished
wWwReQeR [compound 25]	less active than peptide 21		

Reference: publication PMC5492419 (ACS Central Science, 2017)
